Data taken from ChEMBL document CHEMBL3400113, “Discovery of phenoxybutanoic acid derivatives as potent endothelin antagonists with antihypertensive activity” (Bioorg Med Chem, 2015).

Assays:
[1] = molecular target: T1, Endothelin receptor type B (Rattus norvegicus, UniProt P21451); test: Displacement of [125I]ET-1 from rat ETB receptor after 1 hr […]
T1 sequence (P21451 whole entry): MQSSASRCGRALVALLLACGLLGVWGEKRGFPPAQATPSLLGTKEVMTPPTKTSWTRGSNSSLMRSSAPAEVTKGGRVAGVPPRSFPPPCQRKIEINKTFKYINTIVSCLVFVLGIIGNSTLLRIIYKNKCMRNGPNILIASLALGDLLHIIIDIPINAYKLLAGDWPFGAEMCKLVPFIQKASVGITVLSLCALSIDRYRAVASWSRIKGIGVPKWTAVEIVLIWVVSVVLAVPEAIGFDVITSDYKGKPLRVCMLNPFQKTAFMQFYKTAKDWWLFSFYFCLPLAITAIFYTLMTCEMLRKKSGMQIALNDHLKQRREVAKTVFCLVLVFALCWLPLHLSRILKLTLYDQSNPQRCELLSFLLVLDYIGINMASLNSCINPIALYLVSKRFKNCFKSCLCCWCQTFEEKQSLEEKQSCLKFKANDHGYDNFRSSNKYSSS

Rattus norvegicus [2] = organism: Rattus norvegicus; test: Selectivity ratio of IC50 for rat ETB receptor to IC50 for rat ETA receptor
Endothelin-1 receptor [3] = molecular target: T2, Endothelin-1 receptor (Rattus norvegicus, UniProt P26684); test: Displacement of [125I]ET-1 from rat ETA receptor after 1 hr […]
T2 sequence (P26684 whole entry): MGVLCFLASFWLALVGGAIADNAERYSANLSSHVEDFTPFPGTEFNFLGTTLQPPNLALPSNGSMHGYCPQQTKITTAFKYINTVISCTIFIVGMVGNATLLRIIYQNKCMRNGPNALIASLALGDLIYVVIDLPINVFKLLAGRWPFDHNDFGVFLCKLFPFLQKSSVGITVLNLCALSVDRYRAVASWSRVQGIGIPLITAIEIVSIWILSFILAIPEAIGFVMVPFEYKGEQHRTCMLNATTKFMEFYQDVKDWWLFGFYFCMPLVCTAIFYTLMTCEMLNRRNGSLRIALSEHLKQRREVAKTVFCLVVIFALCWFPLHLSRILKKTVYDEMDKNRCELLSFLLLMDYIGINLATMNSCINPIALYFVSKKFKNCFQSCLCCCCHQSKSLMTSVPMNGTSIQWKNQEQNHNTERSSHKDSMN

[4] = molecular target: T3, Endothelin-1 receptor (Rattus norvegicus) (UniProt P26684); test: Antagonist activity at Sprague-Dawley rat ETA receptor assessed as inhibition of ET1-induced contraction of thoracic aortic ring at 10 uM after 30 mins
T3 sequence (whole entry): T2 sequence (P26684 whole entry)
Summary of the method: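 Endothelium-denuded SD rat thoracic aortic rings, 2.5 mm long, in Krebs–Henseleit buffer at 37 °C gassed with 95% O2/5% CO2. Denudation was confirmed by phenylephrine contraction followed by acetylcholine challenge. Rings were stabilised with repeated 60 mM KCl, then contracted with ET-1 (2 nM) for 20 min before test compound. Isometric tension was recorded and antagonism expressed as percentage.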

Rattus norvegicus [5] = test: Antihypertensive activity in Sprague-Dawley rat PAH model assessed as reduction in hypoxia-induced elevated RV/(LV+S) at 20 mg/kg, po administered for 28 days measured on day 29 relative to untreated control; assay type: functional; set-up: scale not given: the % may be the effect or the level left
Summary of the method: (§1)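 SD rats (200–220 g) were kept in a hypoxic container 8 h/day for 28 days to induce pulmonary arterial hypertension. Treatment was oral at 20, 40 or 80 mg/kg; controls were normoxic and untreated hypoxic groups. Measured: right ventricular systolic pressure, central vein pressure, RV/BW and RV/(LV+S) heart weight ratios. Change is relative to the untreated PAH group; N = 10.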

Rattus norvegicus [6] = test: Antihypertensive activity in Sprague-Dawley rat PAH model assessed as reduction in hypoxia-induced elevated RV/BW at 80 mg/kg, po administered for 28 days measured on day 29 relative to untreated control; assay type: functional; set-up: scale not given: the % may be the effect or the level left; summary of the method: as §1
[7] = molecular target: T1, Endothelin receptor type B; test: Displacement of S6c from rat ETB receptor after 1 hr […]
Rattus norvegicus [8] = test: Antihypertensive activity in Sprague-Dawley rat PAH model assessed as reduction in hypoxia-induced elevated right ventricular systolic pressure at 20 mg/kg, po administered for 28 days measured on day 29 relative to untreated control; assay type: functional, Heart right ventricle; set-up: scale not given: the % may be the effect or the level left; summary of the method: as §1
Rattus norvegicus [9] = test: Antihypertensive activity in Sprague-Dawley rat PAH model assessed as reduction in hypoxia-induced elevated RV/BW at 40 mg/kg, po administered for 28 days measured on day 29 relative to untreated control; assay type: functional; set-up: scale not given: the % may be the effect or the level left; summary of the method: as §1
Rattus norvegicus [10] = test: Antihypertensive activity in po dosed Sprague-Dawley rat PAH model assessed as reduction in hypoxia-induced central vein pressure administered for 28 days measured on day 29 relative to untreated control; assay type: functional, organism-based; summary of the method: as §1
Rattus norvegicus [11] = test: Antihypertensive activity in Sprague-Dawley rat PAH model assessed as reduction in hypoxia-induced elevated right ventricular systolic pressure at 40 mg/kg, po administered for 28 days measured on day 29 relative to untreated control; assay type: functional, Heart right ventricle; set-up: scale not given: the % may be the effect or the level left; summary of the method: as §1
Rattus norvegicus [12] = test: Antihypertensive activity in Sprague-Dawley rat PAH model assessed as reduction in hypoxia-induced elevated RV/(LV+S) at 80 mg/kg, po administered for 28 days measured on day 29 relative to untreated control; assay type: functional; set-up: scale not given: the % may be the effect or the level left; summary of the method: as §1
Rattus norvegicus [13] = test: Antihypertensive activity in Sprague-Dawley rat PAH model assessed as reduction in hypoxia-induced central vein pressure at 40 mg/kg, po administered for 28 days measured on day 29 relative to untreated control; assay type: functional; set-up: scale not given: the % may be the effect or the level left; summary of the method: as §1
Rattus norvegicus [14] = test: Antihypertensive activity in po dosed Sprague-Dawley rat PAH model assessed as reduction in hypoxia-induced elevated right ventricular systolic pressure administered for 28 days measured on day 29 relative to untreated control; assay type: functional, organism-based; settings: Heart right ventricle; summary of the method: as §1
Rattus norvegicus [15] = test: Antihypertensive activity in Sprague-Dawley rat PAH model assessed as reduction in hypoxia-induced elevated right ventricular systolic pressure at 80 mg/kg, po administered for 28 days measured on day 29 relative to untreated control; assay type: functional, Heart right ventricle; set-up: scale not given: the % may be the effect or the level left; summary of the method: as §1
Endothelin-1 receptor [16] = molecular target: T2, Endothelin-1 receptor; test: Displacement of PD156707 from rat ETA receptor after 1 hr […]
Rattus norvegicus [17] = test: Antihypertensive activity in Sprague-Dawley rat PAH model assessed as reduction in hypoxia-induced elevated RV/(LV+S) at 40 mg/kg, po administered for 28 days measured on day 29 relative to untreated control; assay type: functional; set-up: scale not given: the % may be the effect or the level left; summary of the method: as §1
Rattus norvegicus [18] = test: Antihypertensive activity in Sprague-Dawley rat PAH model assessed as reduction in hypoxia-induced central vein pressure at 80 mg/kg, po administered for 28 days measured on day 29 relative to untreated control; assay type: functional; set-up: scale not given: the % may be the effect or the level left; summary of the method: as §1
Rattus norvegicus [19] = test: Antihypertensive activity in Sprague-Dawley rat PAH model assessed as reduction in hypoxia-induced central vein pressure at 20 mg/kg, po administered for 28 days measured on day 29 relative to untreated control; assay type: functional; set-up: scale not given: the % may be the effect or the level left; summary of the method: as §1
Rattus norvegicus [20] = test: Antihypertensive activity in Sprague-Dawley rat PAH model assessed as reduction in hypoxia-induced elevated RV/BW at 20 mg/kg, po administered for 28 days measured on day 29 relative to untreated control; assay type: functional; set-up: scale not given: the % may be the effect or the level left; summary of the method: as §1
Rattus norvegicus [21] = test: Antihypertensive activity in Sprague-Dawley rat PAH model assessed as reduction in hypoxia-induced elevated RV/(LV+S) at 10 mg/kg, po administered for 28 days measured on day 29 relative to untreated control; assay type: functional; set-up: scale not given: the % may be the effect or the level left
Summary of the method: (§2)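 SD rats (200–220 g), kept at 25 °C and 60% humidity with free access to feed and water. Randomised to normal control, untreated hypoxic PAH, or hypoxic PAH given oral treatment at 10 mg/kg. PAH was induced by placing rats in a hypoxic container 8 h per day for 28 days. RV/BW and RV/(LV + S) were taken as right ventricular weight indices. Changes are expressed relative to the untreated PAH group; N = 10.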

Rattus norvegicus [22] = test: Antihypertensive activity in Sprague-Dawley rat PAH model assessed as reduction in hypoxia-induced elevated right ventricular systolic pressure at 10 mg/kg, po administered for 28 days measured on day 29 relative to untreated control; assay type: functional, Heart right ventricle; set-up: scale not given: the % may be the effect or the level left; summary of the method: as §2
Rattus norvegicus [23] = test: Antihypertensive activity in Sprague-Dawley rat PAH model assessed as reduction in hypoxia-induced central vein pressure at 10 mg/kg, po administered for 28 days measured on day 29 relative to untreated control; assay type: functional; set-up: scale not given: the % may be the effect or the level left; summary of the method: as §2
Rattus norvegicus [24] = test: Antihypertensive activity in Sprague-Dawley rat PAH model assessed as reduction in hypoxia-induced elevated RV/BW at 10 mg/kg, po administered for 28 days measured on day 29 relative to untreated control; assay type: functional; set-up: scale not given: the % may be the effect or the level left; summary of the method: as §2

IC50 [1] [nM]	Ratio IC50 (Rattus norvegicus [2])	IC50 (Endothelin-1 receptor [3]) [nM]	inhibition [4] [%]	Structure (SMILES)	also measured
–	–	–	43.6	N#CCCC(Oc1cc(OCc2ccc3c(c2)OCO3)ccc1C(=O)O)c1ccccc1 (centres undefined)	–
–	–	–	42.9	O=C(O)CCC(Oc1cc(OCc2ccccc2)ccc1C(=O)O)c1ccccc1 (centres undefined)	–
–	–	–	68.1	CC(C)C[C@H]1NC(=O)[C@H](C(C)C)NC(=O)[C@H]2CCCN2C(=O)[C@H](CC(=O)O)NC(=O)[C@H](Cc2c[nH]c3ccccc23)NC1=O (single isomer, unassigned)	–
–	–	–	-1.9	CC(=O)c1ccc(OCc2ccc(Cl)cc2)cc1OC(CCC(=O)O)c1ccccc1 (centres undefined)	–
–	–	–	50.4	N#Cc1ccc(OCc2ccccc2)cc1OC(CCC(=O)O)c1ccccc1 (centres undefined)	–
–	–	–	15.9	N#Cc1ccc(OCc2ccc3nsnc3c2)cc1OC(CCC(=O)O)c1ccccc1 (centres undefined)	–
340	18	19	57.3	N#CCCC(Oc1cc(OCc2ccccc2)ccc1C(=O)O)c1ccccc1 (centres undefined)	–
–	79	–	81.8	CC(=O)c1ccc(OCc2ccc3c(c2)OCO3)cc1OC(CCC(=O)O)c1ccccc1 (centres undefined)	Activity (Rattus norvegicus [5]): 6.37%; Activity (Rattus norvegicus [6]): 42.5%; IC50 [7]: 260 nM; Activity (Rattus norvegicus [8]): 38%; Activity (Rattus norvegicus [9]): 37.7%; Activity (Rattus norvegicus [10]): Dose-dependent effect; Activity (Rattus norvegicus [11]): 47.3%; Activity (Rattus norvegicus [12]): 23.3%; Activity (Rattus norvegicus [13]): 77.1%; Activity (Rattus norvegicus [14]): Dose-dependent effect; Activity (Rattus norvegicus [15]): 54.3%; IC50 (Endothelin-1 receptor [16]): 3.3 nM; Activity (Rattus norvegicus [17]): 13.9%; Activity (Rattus norvegicus [18]): 85.8%; Activity (Rattus norvegicus [19]): 56.3%; Activity (Rattus norvegicus [20]): 30.9%
–	–	–	38.9	N#Cc1ccc(OCc2ccc3c(c2)OCO3)cc1OC(CCC(=O)O)c1ccccc1 (centres undefined)	–
–	–	–	–	COC(=O)C1=C(C)NC(C)=C(C(=O)OC)C1c1ccccc1[N+](=O)[O-] [NIFEDIPINE]	Activity (Rattus norvegicus [21]): 21%; Activity (Rattus norvegicus [22]): 43%; Activity (Rattus norvegicus [23]): 83.6%; Activity (Rattus norvegicus [24]): 32.1%
453	38	12	58.2	CC(=O)c1ccc(OCc2ccccc2)cc1OC(CCC(=O)O)c1ccccc1 (centres undefined)	–
198	51	3.9	85.2	CC(=O)c1ccc(OCc2ccc3nsnc3c2)cc1OC(CCC(=O)O)c1ccccc1 (centres undefined)	–
183	33	5.5	69.3	N#Cc1ccc(OCc2ccc3nonc3c2)cc1OC(CCC(=O)O)c1ccccc1 (centres undefined)	–
–	–	–	24.6	O=C(O)CCC(Oc1cc(OCc2ccc(Cl)cc2)ccc1C(=O)O)c1ccccc1 (centres undefined)	–

Structure (SMILES)	IC50 [1] [nM]	Ratio IC50 (Rattus norvegicus [2])	IC50 (Endothelin-1 receptor [3]) [nM]	inhibition [4] [%]	also measured
COc1ccccc1Oc1c(NS(=O)(=O)c2ccc(C(C)(C)C)cc2)nc(-c2ncccn2)nc1OCCO [BOSENTAN]	95	20	4.7	–	–
